Measurements published in article PMC5669405 (Biochemistry and Biophysics Reports, 2015).

Legend:
[1] = MTT cell viability, compound alone; format: cell-based, human; details: human, SH-SY5Y neuroblastoma cells
Summary of the method: (§1)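 Cells were SH-SY5Y grown in DMEM/F12 with 10% FBS at 37 °C and 5% CO₂, seeded at 5×10⁴ cells/well, and given fresh medium with 0.9 µM compound alone 24 h after plating. After 24 h, MTT (5 mg/mL stock) was added for 4 h, then isopropanol/0.04 mol/L HCl overnight. Read OD570 minus OD700, normalised to untreated and 100% death controls. Triplicate wells, three plates, mean±SEM, kept in the dark.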

Solubility check = format: physicochemical
Aβ (1–42) [2] = target: T1, Aβ (1–42) (Homo sapiens, UniProt P05067); experiment: SDS-PAGE and western blotting of Aβ; format: biochemical; details: for Smear bands in SDS-PAGE: 30 µM compound, 24 h, 37 °C; for Effects on Aβ aggregation (in words): derivatives without hydroxy groups on the aromatic groups
T1 sequence (P05067 672-713): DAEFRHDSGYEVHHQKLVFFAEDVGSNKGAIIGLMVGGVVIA
Summary of the method: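 Aβ(1–42) monomerized in HFIP (1 mM, 37 °C, 1 h), diluted to 10 µM in PBS with 30 µM test compound (final; DMSO vehicle), incubated 24 h at 37 °C. Diluted to 2.25 µM in unheated SDS buffer, run on 10–20% gels, blotted to PVDF and probed with 6E10 then HRP anti-mouse, with chemiluminescence detection. Band intensities per range were read against marker. Means±SEM, ≥3 independent experiments, ANOVA/Dunnett vs DMSO.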

SH-SY5Y cells [3] = experiment: MTT cell viability, compound alone; format: cell-based, human; details: SH-SY5Y, 24 h; for Viability C. Compound alone: 0.9 µM compound, mean±SEM
Summary of the method: as §1

SH-SY5Y cells [4] = experiment: MTT cell viability, simultaneous treatment with Aβ aggregates and the compounds; format: cell-based, human; details: 24 h, 0.3 µM Aβ aggregates, 0.9 µM compound
Summary of the method: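 Aβ(1–42) was HFIP-pretreated, taken up at 5 mM in DMSO, diluted to 10 µM in PBS and aggregated 24 h at 37 °C. SH-SY5Y cells (5×10⁴/well, 24 h after plating) received 0.3 µM of these aggregates plus 0.9 µM compound together for 24 h. Read-out was MTT (4 h), OD570−OD700, as % of untreated and 100% death controls. Triplicate wells in ≥3 independent runs; ANOVA/Dunnett against DMSO vehicle.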

Aβ aggregates = Aβ aggregates (Homo sapiens, UniProt P05067); experiment: Thioflavin T fluorescence competition assay; format: binding
Chain of Aβ aggregates (P05067 672-713): as above

Aβ (1–42) [5] = target: T1, Aβ (1–42); experiment: Native gel electrophoresis of Aβ; format: biochemical; details: 30 µM compound, 24 h, 37 °C
Summary of the method: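 HFIP-pretreated Aβ(1–42) (5 mM DMSO stock) was diluted to 10 µM in PBS with 30 µM compound (1.5 mM DMSO stock) and held 24 h at 37 °C in the dark; DMSO served as vehicle. Samples were brought to 2.25 µM in native sample buffer, run on 5–20% gels at 100 V for 4 h at 4 °C and transferred to PVDF. Blots used 6E10 anti-Aβ (1:1000), HRP anti-mouse (1:20,000) and chemiluminescence.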

amyloid plaques = details: transgenic mouse model of AD, injection via the tail vein; cited from earlier work
APP/PS1 mice = details: cited from earlier work
Aβ = details: cited from earlier work
[6] = all ranges of 15–20, 20–37, 37–75, and 75–200 kDa

For `COc1cc(/C=C/C(=O)CC(=O)/C=C/c2ccc(O)c(OC)c2)ccc1O` [Cur, Curcumin, reference compound], the viability at 24 h, 0.9 µM [1] was 97.5 ± 7.3%, the Solubility / precipitation (Solubility check; 30 µM in PBS with DMSO) was “no precipitation” and the Solubility / precipitation (Solubility check; 200 µM solution) was “clearly observed precipitates”.

With `COc1cc(C=CC(=O)CC(=O)C=Cc2ccc(O)c(OC(F)(F)F)c2)ccc1O` [SY2, 1-[(4-Hydroxy-3-methoxy)phenyl]-7-[(4-hydroxy-3-trifluoromethoxy)phenyl]-1,6-heptadiene-3,5-dione] the “Densities of the bands of Aβ (1–42) vs vehicle control (in words)” value (“Densities … vs vehicle control (in words)” for short) (Aβ (1–42) [2]; only in the range of 15–20 kDa) was “significant increases” and the “Viability C. Compound alone” value (SH-SY5Y cells [3]) was 101.4±2.0%.

For `COc1cc(C=CC(=O)CC(=O)C=Cc2cc(C(F)(F)F)cc(C(F)(F)F)c2)ccc1O` [SY4, 1-[(4-Hydroxy-3-methoxy)phenyl]-7-[3,5-bis(trifluoromethyl)phenyl]-1,6-heptadiene-3,5-dione], the “Cell viability after simultaneous treatment vs vehicle control (in words)” value (SH-SY5Y cells [4]) was “significant reduction in cell viability” and the “Viability C. Compound alone” value (SH-SY5Y cells [3]) was 91.6±3.2%.

In the case of `COC(=O)CCC(C(=O)C=Cc1ccc(O)c(OC(F)(F)F)c1)C(=O)C=Cc1ccc(O)c(OC(F)(F)F)c1` (stereo not drawn) [SY5, 1,7-bis (4′-hydroxy-3′-trifluoromethoxyphenyl)-4-methoxycarbonylethyl-1,6-heptadiene-3,5-dione], the IC50 (Aβ aggregates) is reported as 440 nM, the “Smear bands in SDS-PAGE” value (Aβ (1–42) [2]) is reported as “Marked smear bands” and the “Densities … vs vehicle control (in words)” value (Aβ (1–42) [2]; [6]) is reported as “significant increases”. For the same compound, the viability at 24 h, 0.9 µM [1] was 102 ± 3.6%, the Solubility / precipitation (Solubility check; 30 µM in PBS with DMSO) was “no precipitation” and the “Smear bands in native-PAGE” value (Aβ (1–42) [5]) was “Marked smear bands”. For the same compound, the “Binding to amyloid plaques in brain” value (amyloid plaques) was “bound to amyloid plaques”, the “Blood–brain barrier penetration” value (amyloid plaques) was “penetrated the blood–brain barrier” and the Amyloid deposition (APP/PS1 mice) was “reduce amyloid deposition”. For the same compound, the Cognitive decline (APP/PS1 mice) was “inhibit cognitive decline”, the “Inhibition of Aβ aggregation” value (Aβ; 30 µM, ref our previous study) was “significant inhibition of Aβ aggregation” and the “Formation of higher molecular size Aβ aggregates” value (Aβ; incubated with Aβ during the aggregation state in vitro) was “inhibit the formation of higher molecular size Aβ aggregates”.

In the case of `COc1ccc(C=CC(=O)CC(=O)C=Cc2ccc(OC)c(F)c2)cc1F` [SY9, 1,7-Bis[(3-fluoro-4-methoxy)phenyl]-1,6-heptadiene-3,5-dione], the “Effects on Aβ aggregation (in words)” value (Aβ (1–42) [2]) is reported as “no effects on Aβ aggregation” and the “Viability C. Compound alone” value (SH-SY5Y cells [3]) is reported as 94.2±2.5%.

With `COC(=O)CCC(C(=O)C=Cc1cc(F)c(O)c(F)c1)C(=O)C=Cc1cc(F)c(O)c(F)c1` (stereo not drawn) [SY16, 1,7-Bis[(4-hydroxy-3,5-difluoro)phenyl]-4-methoxycarbonylethyl-1,6-hexadiene-3,5-dione] the “Viability C. Compound alone” value (SH-SY5Y cells [3]) was 94.1±2.8%.

With `COc1ccc(C=CC(=O)C(C)C(=O)C=Cc2ccc(OC)c(OC(F)(F)F)c2)cc1OC(F)(F)F` (stereo not drawn) [SY18, 1,7-Bis[(4-methoxy-3-trifluoromethoxy)phenyl]-4-methyl-1,6-hexadiene-3,5-dione] the “Effects on Aβ aggregation (in words)” value (Aβ (1–42) [2]) was “no effects on Aβ aggregation”, the “Cell viability after treatment with compound alone (in words)” value (SH-SY5Y cells [3]; 0.9 µM) was “significantly reduced cell viability” and the “Viability C. Compound alone” value (SH-SY5Y cells [3]) was 69.5±7.7 %.

With `COCOc1ccc(C=CC(=O)C(CCC(=O)OC(C)(C)C)C(=O)C=Cc2ccc(OCOC)c(OC(F)(F)F)c2)cc1OC(F)(F)F` (stereo not drawn) [SY22, 1,7-Bis[(4-methoxymethoxy-3-trifluoromethoxy)phenyl]-4-(1,1-dimethylethoxy)carbonylethyl-1,6-hexadiene-3,5-dione] the “Effects on Aβ aggregation (in words)” value (Aβ (1–42) [2]) was “no effects on Aβ aggregation” and the “Viability C. Compound alone” value (SH-SY5Y cells [3]) was 95.8±3.6%.

With `COC(=O)CCC(C(=O)C=Cc1ccc(O)c(OC)c1)C(=O)C=Cc1ccc(O)c(OC)c1` (stereo not drawn) [SY23, 1,7-Bis[(4-hydroxy-3-methoxy)phenyl]-4-methoxycarbonylethyl-1,6-heptadiene-3,5-dione] the “Viability C. Compound alone” value (SH-SY5Y cells [3]) was 97.9±2.4%.

For `O=C(C=Cc1ccc(O)c(OC(F)(F)F)c1)C(CCOCCOCCOCCOC1CCCCO1)C(=O)C=Cc1ccc(O)c(OC(F)(F)F)c1` (stereo not drawn) [SY27, 1,7-Bis[(4-hydroxy-3-trifluoromethoxy)phenyl]-4-[11-(2-tetrahydropyranyloxy)-3,6,9-trioxaundec-1yl]-1,6-heptadiene-3,5-dione], the “Viability C. Compound alone” value (SH-SY5Y cells [3]) was 98.5±5.3%.

In the case of `O=C(C=Cc1ccc(O)c(OC(F)(F)F)c1)C(CCOC1CCCCO1)C(=O)C=Cc1ccc(O)c(OC(F)(F)F)c1` (stereo not drawn) [SY33, 1,7-Bis[(4-hydroxy-3-trifluoromethoxy)phenyl]-4-(2-tetrahydropyranyloxy)ethyl-1,6-heptadiene-3,5-dione], the “Smear bands in SDS-PAGE” value (Aβ (1–42) [2]) is reported as “Marked smear bands”, the “Densities … vs vehicle control (in words)” value (Aβ (1–42) [2]; [6]) is reported as “significant increases” and the “Viability C. Compound alone” value (SH-SY5Y cells [3]) is reported as 97.8±4.2%. For the same compound, the Solubility / precipitation (Solubility check; 30 µM in PBS with DMSO) was “no precipitation” and the “Smear bands in native-PAGE” value (Aβ (1–42) [5]) was “Marked smear bands”.

With `COC(=O)COc1ccc(C=CC(=O)CC(=O)C=Cc2ccc(O)c(OC)c2)cc1OC` [SY35, 1-[(4-Hydroxy-3-methoxy)phenyl]-7-[(3-methoxy-4-methoxycarbonylmethoxy)phenyl]-1,6-heptadiene-3,5-dione] the “Viability C. Compound alone” value (SH-SY5Y cells [3]) was 93.7±2.9%.

For `COC(=O)CCC(C(=O)C=Cc1ccc(O)c(OC(F)(F)F)c1)C(=O)C=Cc1ccco1` (stereo not drawn) [SY37, 1-[(4-Hydroxy-3-trifluoromethoxy)phenyl]-7-(2-furyl)-4-methoxycarbonylethyl-1,6-heptadiene-3,5-dione], the “Densities … vs vehicle control (in words)” value (Aβ (1–42) [2]; only in the range of 20–37 kDa) was “significant increases” and the “Viability C. Compound alone” value (SH-SY5Y cells [3]) was 93.0±4.1%.

In the case of `COC(=O)CCC(C(=O)C=Cc1ccc(O)c(F)c1)C(=O)C=Cc1ccc(O)c(F)c1` (stereo not drawn) [SY38, 1,7-Bis[(4-hydroxy-3-fluoro)phenyl]-4-methoxycarbonylethyl-1,6-heptadiene-3,5-dione], the “Densities … vs vehicle control (in words)” value (Aβ (1–42) [2]; only in the range of 20–37 kDa) is reported as “significant increases” and the “Viability C. Compound alone” value (SH-SY5Y cells [3]) is reported as 91.6±3.9%.

With `CCC(C(=O)C=Cc1ccc(O)c(OC(F)(F)F)c1)C(=O)C=Cc1ccc(O)c(OC(F)(F)F)c1` (stereo not drawn) [SY41, 1,7-Bis[(4-hydroxy-3-trifluoromethoxy)phenyl]-4-ethyl-1,6-heptadiene-3,5-dione] the “Viability C. Compound alone” value (SH-SY5Y cells [3]) was 93.4±5.9%.

With `COc1ccc(C=CC(=O)C(CCC(=O)OC(C)(C)C)C(=O)C=Cc2ccc(OC)c(F)c2)cc1F` (stereo not drawn) [SY42, 1,7-Bis[(3-fluoro-4-methoxy)phenyl]-4-(1,1-dimethylethoxy)carbonylethyl-1,6-heptadiene-3,5-dione] the “Effects on Aβ aggregation (in words)” value (Aβ (1–42) [2]) was “no effects on Aβ aggregation” and the “Viability C. Compound alone” value (SH-SY5Y cells [3]) was 88.6±6.3%.
